Sampled rows, rich in hits. Any-hit rate of the full collection: about 1.8%.
SIAE inh – inhibitors of human sialic acid acetylesterase SIAE; SIAE FP-Rh probe binding, fluorescence polarization; inhibition, % at 9.66 µM; hit rate 0.69% among 370,000; Q9HAT2; AID 1053197;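 active means inhibition above a cutoff: mean of compounds within the control limits plus 3 SD of those, cut at about 17% in these data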;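 further: 0% = plate median of compound wells and 100% = probe without SIAE protein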
Tn6 DDE FP – disrupts Tn6 cyclic peptide binding to fibrin D-Dimer-E complex | P02675 | Fibrin DD(E) TRITC-Tn6 fluorescence polarization displacement | inhibition, % at 8.3 µM | hit rate 0.21% among 370,000 | AID 720509;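 active means inhibition above a per-campaign cutoff: mean of compounds within control limits plus 3 SD, cut at about 15% in these data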;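 further: 0% = median of all compound wells on the plate and 100% = blocking peptide control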
DDE Tn7 FP inh – DD(E)-Tn7 binding inhibition, primary FP screen | P02675 | FP displacement of FITC-Tn7 peptide from fibrin DD(E); 0% = median of compound wells per plate | inhibition, % at 8.3 µM | hit rate 0.13% among 370,000 | AID 720508;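 active means inhibition above the mean of compounds falling within the control limits plus 3 SD of them, cut at about 14% in these data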;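 further: 0% = plate median of compound wells and 100% = 10 µM Aha-Tn7 peptide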
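System: human fibrin DD(E); quantity: Fibrin-DD(E) at 2 µM final; also added: fluorescent Tn7 probe at 0.1 µM; compound dosing: single nominal test concentration of 8.3 µM per compound; schedule: 10 min preincubation, 3 h with tracer, room temperature; detection: fluorescence polarization of the labelled Tn7 tracer; repeats: one replicate per compound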
ABHD4 inh – ABHD4 (mouse) inhibition, primary FP screen. purified mABHD4, FP-Rh probe fluorescence polarization. inhibition, % at 8.92 µM. hit rate 0.54% among 370,000. AID 720543;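 active means inhibition exceeding the mean over every tested compound plus 3 SD, cut at about 30% in these data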;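 further: 0% = plate median of compound wells and 100% = S159A mutant with DMSO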
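Assay system: mABHD4 protein; medium: HEPES pH 7.0, NaCl, Pluronic buffer; dosing: 8.92 µM, single dose; schedule: 45 min + 60 min at 25 °C; signal: FP readout, ex 525 nm / em 598 nm; read-out: normalized percent inhibition of probe labeling; repeats: single replicate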
TCR-CD3 inh – inhibitors of human TCR-CD3 interaction; TAMRA-labeled TCR probe fluorescence, biochemical; inhibition, % at 9.4 µM; hit rate 0.37% among 360,000; AID 651800; in the data active means inhibition above about 19%;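 further: recombinant mutant TCR 2C K166C tagged with TAMRA read by polarization; 0% = receptor in buffer alone and 100% = receptor with positive control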
HTRA1 inhibitor – inhibitors of human serine peptidase HTRA1; Q92743; recombinant HTRA1, FP-rhodamine activity-based probe, fluorescence polarization; inhibition, % at 5.96 µM; hit rate 0.5% among 340,000; in the data active means inhibition above about 36%;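 further: 0% = enzyme with DMSO and 100% = wells lacking enzyme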
Target sequence (Q92743 whole entry, looked up): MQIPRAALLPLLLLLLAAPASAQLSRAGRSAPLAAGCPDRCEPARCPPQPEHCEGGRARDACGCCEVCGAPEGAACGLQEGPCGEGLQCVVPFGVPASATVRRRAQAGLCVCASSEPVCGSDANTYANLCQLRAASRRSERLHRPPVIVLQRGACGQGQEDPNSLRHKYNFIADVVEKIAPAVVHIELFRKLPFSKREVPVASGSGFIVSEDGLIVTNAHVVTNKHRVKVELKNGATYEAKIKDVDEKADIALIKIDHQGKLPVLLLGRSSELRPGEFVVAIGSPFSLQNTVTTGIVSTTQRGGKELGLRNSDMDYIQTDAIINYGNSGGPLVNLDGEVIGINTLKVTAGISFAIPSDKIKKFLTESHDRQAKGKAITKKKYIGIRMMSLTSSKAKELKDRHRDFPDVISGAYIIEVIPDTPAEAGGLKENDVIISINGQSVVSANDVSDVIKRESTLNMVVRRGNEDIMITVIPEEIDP
ABHD4 confirm – ABHD4 (mouse) inhibition, FP confirmation. hit rate 55% among 1,800. inhibition, % at 8.92 µM. purified mABHD4, FP-Rh probe fluorescence polarization. AID 720658. shares compounds with ABHD4 inh;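 active means mean inhibition across replicates above the hit cutoff set in the primary screen, cut at about 30% in these data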;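 further: 0% = wild-type ABHD4 with DMSO and 100% = catalytically dead S159A mutant with DMSO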
Active calls of the source: *; nt = not tested or not shown; + = active, no number.

SMILES | SIAE inh | Tn6 DDE FP | DDE Tn7 FP inh | ABHD4 inh | TCR-CD3 inh | HTRA1 inhibitor | ABHD4 confirm
CC1CC(C)C(=O)C(C(CC2CC(=O)NC(=O)C2)OC(=O)CC(=O)c2ccccc2)C1 (stereo not drawn) | 0.0 | 11.5 | 5.9 | 60.0* | 1.2 | 2.1 | 15.1
Cc1ccc(NC(=S)NNc2ccc([N+](=O)[O-])cc2S(=O)(=O)Nc2ccccc2C(=O)O)cc1C | 13.8 | 3.6 | -1.7 | 46.3* | 6.4 | 15.3 | 85.3*
O=C(NC1CCCCN(Cc2ccc(Cl)cc2)C1=O)C1C2CC3CC(C2)CC1C3 (stereo not drawn) | 5.2 | 3.4 | 2.7 | 5.8 | nt | nt | nt
Cc1ccc(NC(=O)[C@H]2CC(=O)O[C@@H]2c2ccccc2)cc1C | -1.9 | -3.0 | 3.5 | -0.7 | nt | nt | nt
COC(=O)Cn1cnc2c(NC(=O)c3ccccc3)ncnc21 | -1.1 | 6.3 | -4.6 | 1.8 | 8.1 | nt | nt
CCOC(=O)[C@]12CCCC=C1N(Cc1ccc(OC)cc1)C(=O)[C@@H]2CC(=O)NCC12CC3CC(CC(C3)C1)C2 | -2.7 | -0.2 | -1.9 | 3.1 | nt | nt | nt
Cc1ccc(-c2cc(C(=O)NN=Cc3c(O)ccc4ccccc34)[nH]n2)cc1C | 5.5 | 4.0 | -4.6 | 13.3 | nt | nt | nt
COc1cc(Nc2ccc(C(=O)O)cc2[N+](=O)[O-])cc(OC)c1 | -6.4 | 8.6 | -2.6 | 36.5* | -3.8 | -6.4 | 57.1*
CCN(CC)c1ccc(/C=N/Nc2nc3ccccc3[nH]2)cc1 | 16.7 | -5.9 | -5.2 | 29.6* | -0.3 | 35.0 | 47.2*
Cc1cc(C)cc(Nc2ccc(C(=O)O)cc2[N+](=O)[O-])c1 | -2.0 | -2.9 | -5.2 | 31.8* | -1.1 | -1.2 | 54.0*
Cn1c(=O)c2c(nc(SCc3nn[nH]n3)n2Cc2ccccc2F)n(C)c1=O | 6.4 | 3.8 | 3.4 | + | 4.8 | 7.9 | 7.3
CCCCCc1cccc2[nH]cc(-c3ccccc3)c12 | 2.4 | 1.5 | 7.4 | 1.1 | nt | nt | nt
CCCC(C(=O)O)N1C(=O)/C(=C2\C(=O)N(C)c3ccccc32)SC1=S (stereo not drawn) | 11.8 | -2.2 | -3.7 | 41.0* | 1.5 | 3.1 | 58.4*
CCN(C(=S)NC(=O)c1ccco1)c1cccc2ccccc12 | 2.9 | -2.3 | 3.2 | 35.6* | -8.7 | 13.7 | 2.5
COc1ccc(Cl)cc1NC(=O)NNC(=O)c1ccccn1 | 3.3 | -5.7 | -7.8 | 39.7* | -17.4 | 1.9 | 29.2
C=C[C@]1(C)C=C2C(=O)[C@@]3(O)OC(=O)[C@@]4(CCCC(C)(C)[C@H]34)[C@@]2(O)CC1 | 10.2 | -4.1 | -4.7 | 51.6* | -7.5 | nt | 2.8
Cc1c[nH]c2cccc(-c3c(Cl)cccc3Cl)c12 | 5.0 | -7.1 | 3.2 | -12.8 | nt | nt | nt
COc1cc(OC)cc(C(=O)NCc2ccc3c(c2)cc(C)n3C)c1 | 1.5 | 2.1 | 0.4 | -5.4 | -4.5 | 1.1 | nt
CCN(C)c1ccc(/C=N\n2nnnc2N)cc1 | -0.8 | -3.6 | 2.0 | 3.3 | 3.9 | -3.0 | nt
Cc1ccccc1N=Nc1c(N)[nH]n(-c2ccccc2)c1=O | 8.8 | 1.3 | 3.2 | 33.9* | nt | nt | 43.4*
CC1=NN(c2ccccc2)C(=O)/C1=C/c1c(O)n(-c2ccc(F)cc2)[nH]c1=O | -20.2 | -9.5 | -2.0 | 37.4* | 9.2 | 10.0 | 47.3*
Cc1ccc(C(=O)NCCc2n[nH]c(=S)n2C)cc1 | 1.2 | 0.6 | 4.8 | -1.2 | -1.8 | -2.6 | nt
CN(C)c1ccc(N=Nc2ccccc2C(=O)OCC(=O)NCC2CCCCC2)cc1 | 12.7 | -8.6 | -7.2 | 42.1* | 0.0 | 31.2 | 40.3*
O=C(COc1ccccc1)Nc1cccc(-c2nn[nH]n2)c1 | 3.9 | -3.3 | 1.7 | -4.6 | -13.7 | 6.0 | nt
CCOC(=O)Cn1cc(CN2C(C(=O)OC)CN(C3CC3)CCS2(=O)=O)nn1 (stereo not drawn) | 2.3 | 4.1 | 1.2 | 3.0 | nt | nt | nt
CC(/C=N/Nc1nc(C)cc(=O)[nH]1)=C\c1ccccc1 | 2.8 | -5.9 | 1.6 | -1.1 | -3.2 | 4.8 | nt
COc1cccc(NC(=O)COC(=O)CCS(=O)(=O)c2ccc(C)cc2)c1 | 5.5 | 5.2 | 7.9 | -10.6 | 2.0 | 5.6 | nt
O=C(O)c1cc(N/N=C/c2c[nH]c3ccccc23)ccc1Cl | 8.2 | -6.2 | 4.9 | 32.0* | -6.1 | 0.7 | 28.2
Cc1ccc(C(=O)N2NC(c3ccc(F)cc3)C3C(=O)N(c4ccc(C)cc4)C(=O)C32)cc1 (stereo not drawn) | 1.9 | 4.2 | 2.2 | 0.9 | 0.7 | -11.7 | nt
